# This is a sample that favours compounds with a hit; in the whole collection about 2.9% have one here.
# PolyA inh: inhibitors of polyadenylation in S. cerevisiae; S. cerevisiae SKY197-pL101 polyadenylation reporter, beta-gal luminescence; efflux-impaired pdr1/pdr3 knockout yeast; score 100 = 6 SD above DMSO; activity score, % at 12 µM; actives 0.02% (n = 300,000); AID 1875;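 active means lowest replicate activity score at least 50, where 100 means six control SD above control mean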;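 further: yeast exposed to compound for 9 h at 30 °C; higher score means more reporter readthrough which indicates perturbed polyadenylation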
# VIM-2 inhibitor: blocks Pseudomonas aeruginosa VIM-2 metallo-beta-lactamase. actives 0.89% (n = 290,000). inhibition, % at 5.6 µM. purified VIM-2, nitrocefin hydrolysis, epi-absorbance fluorescence;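 active means inhibition above the mean of all tested compounds plus 3 SD, cutoff set per screening run, cut at about 7.5% in these data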;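 further: red hydrolysis product quenches plate fluorescence so inhibitors raise well fluorescence; 0% = enzyme with DMSO and 100% = DMSO without enzyme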
# SUMO Mot1 rescue: blocks SUMOylation pathway, rescuing yeast Mot1-301 growth; actives 1% (n = 320,000); growth rescue, % at 18.8 µM; S. cerevisiae Mot1-301 growth rescue, ATP luminescence, 38.5C; percent above DMSO median, 100 means doubled;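 active means every valid replicate shows activation above 250% relative to neutral control wells; inactive means the rest, any valid replicate at or below 250%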;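 further: OY570 slx delta 5 strain wells were the positive control but not used for scaling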
# NALP1 inh: blocks the NALP1 inflammasome reconstituted in yeast; inhibition, % at 10 µM; AID 2071; actives 0.61% (n = 280,000); S. cerevisiae NALP1/ASC/caspase-1 growth, X-gal OD620, 72 h; in the data active means inhibition mostly above about 24%, no sharp cut-off; inactive means mostly below about 32%
# IMP-1 inh: inhibitors of Pseudomonas aeruginosa IMP-1 metallo-beta-lactamase; AID 1556; purified IMP-1, nitrocefin hydrolysis, epi-absorbance fluorescence; actives 0.45% (n = 290,000); inhibition, % at 5.6 µM;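 active means inhibition above the mean plus 3 SD of all compounds in the same screening run, cut at about 4.5% in these data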;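 further: 0% = IMP-1 with DMSO and 100% = DMSO wells lacking enzyme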
#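 Test system: recombinant IMP-1 enzyme, purified / Medium: HEPES buffer pH 7.1 with ZnSO4 and Brij 35 / Doses: single dose, 5.6 µM / Times: 25 °C, 15 min preincubation, 25 min reaction / Detection: Epi-absorbance via hydrolysed-nitrocefin quenching of white-plate fluorescence, 480/530 nm, EDTA stop / Evaluation: percent inhibition from optical density relative to buffer-blank wells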
# NLRP3 yeast inh: blocks the NALP3 inflammasome reconstituted in yeast. Yeast reconstituted NLRP3/ASC/caspase-1, beta-gal luminescence, 24 h. actives 0.39% (n = 330,000). inhibition, % at 10 µM;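 active means inhibition of 50% or more; inactive means inhibition below 50%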;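 further: plate controls were induced DMSO wells for no effect and uninduced yeast grown without galactose for full effect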
# Yeast Mot1 SUMO: yeast SUMO pathway inhibition in dose response | growth activity, percent, % at 42 µM | S. cerevisiae Mot1-301 galactose growth, ATP luminescence, 24 h; -100 = growth of slx-deleted rescue strain | shares compounds with SUMO Mot1 rescue | 2,300 tested, under 10 active | AID 493004;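 active means Signal drops as the depositor expects, and the fitted half-maximal dose is no more than ten times the top valid tested dose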;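 further: more negative values mean stronger growth rescue toward the control strain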
# * marks the source's active call; other numbers are inactive results; . = no result shown; + = active, no number; [ ] = another dose, or the depositor's remark.
SMILES,PolyA inh,VIM-2 inhibitor,SUMO Mot1 rescue,NALP1 inh,IMP-1 inh,NLRP3 yeast inh,Yeast Mot1 SUMO
CS(=O)(=O)c1ccc(Cl)c(NC(=O)c2ccc3ccccc3c2)c1,11.9,-2.9,+,41.9,-3.9,17.4,0.4
CCc1ccc2oc(-c3ccc(OC)cc3)cc(=Nc3cccc(C(=O)O)c3)c2c1,-27.2,-0.8,-17.6,4.2,-3.0,39.9,.
O=[N+]([O-])c1ccc(N/N=C/c2c[nH]c3ccccc23)cc1,-15.6,-2.6,10.8,1.1,-3.1,32.8,.
O=C1C2C3C=CC(C3)C2C(=O)N1c1ccccc1 (stereo unspecified),6.9,-1.1,-18.1,19.1,-0.4,4.5,.
CN(Cc1ccccc1)S(=O)(=O)c1ccc(NC(=O)c2ccccc2C(=O)O)cc1,0.7,.,-12.0,.,.,-0.6,.
O=[N+]([O-])c1cccc(-c2nc3ccc([N+](=O)[O-])cc3[nH]2)c1,7.2,-3.0,359.0*,-9.0,-1.5,28.8,0.7
O=C(COc1ccc(C(=O)O)cc1)Nc1cccc(C(F)(F)F)c1,1.5,-0.2,7.1,2.3,-3.1,10.7,.
CCc1nc(N[C@@H](Cc2c[nH]c3ccccc23)C(=O)O)c2oc3ccccc3c2n1,0.6,-1.2,6.7,3.0,-3.2,7.5,.
CN1CCCCC1=NCCCn1cnc2c1c(=O)n(C)c(=O)n2C,10.2,-0.6,601.9*,-10.6,-2.0,-19.8,0.5
CC1CCCCC1NC(=O)c1cccc(NC2=NC3CS(=O)(=O)CC3S2)c1 (stereo unspecified),7.8,-1.4,-1.2,-9.0,-3.4,1.1,.
Cc1ccc(C(=O)Nc2ccccc2C(=O)O)cc1S(=O)(=O)Nc1ccc(Br)cc1,-13.0,.,-22.1,.,.,6.4,.
CNC(=O)COC(=O)c1cc(-c2ccco2)nc2ccccc12,7.2,-1.6,+,-5.8,-1.8,19.2,-0.1
Clc1cc(Br)ccc1OCCOCCN1CCOCC1,32.4,-1.7,504.0*,-10.3,-2.7,14.2,-0.2
CN(C)C(CNC(=O)CCNS(=O)(=O)c1ccccc1C(F)(F)F)c1ccccc1 (stereo unspecified),.,.,0.0,.,.,8.0,.
COc1ccc(-c2oc3ccc(-c4cc(OC)c(OC)c(OC)c4)cc3c2C(=O)c2ccc(OC)nc2)cc1,-6.2,0.1,812.8*,-5.9,-0.8,-7.9,0.0
O=C(COC(=O)c1cc(-c2ccco2)nc2ccccc12)NCc1ccccc1,9.5,-2.2,1.3,4.3,-1.7,17.1,.
COc1cc2c(=O)n(CCC(=O)NCC3CCCO3)c(=O)n(CC(=O)Nc3ccccc3C)c2cc1OC (stereo unspecified),-7.6,-1.5,444.2*,-13.5,-4.7,18.7,0.4
COc1cc(CNCCN2CCOCC2)ccc1OCc1ccccc1Cl,15.4,-4.0,452.7*,21.8,-2.6,6.4,-0.3
CCCCNC(=O)N1CCN(c2ccnc3cc(Cl)ccc23)CC1,0.8,1.4,14.1,5.2,-1.0,21.8,.
CCOC(=O)C1=C(COC(=O)[C@@H](NC(=O)c2cccc(C)c2)C(C)C)NC(=O)NC1C (stereo partly specified),.,.,-12.6,.,.,0.6,.
Cc1ccc(C2=NN(CC(=O)NCc3cccs3)C(=O)CC2)cc1,24.6,-2.5,399.1*,8.4,-2.9,2.1,0.0
COc1ccc(-c2c(C)nn3c(C)cc(C)nc23)cc1,1.7,4.4,519.3*,12.5,-1.3,24.8,-0.2
COc1cc(O)oc1C=Nc1ccc(C(=O)O)cc1,-7.2,-2.5,577.4*,-3.2,-1.6,-11.4,-2.1
Cc1ccc(C)c(CN2CCC(n3nccc3NC(=O)CCCc3ccccc3)CC2)c1,-5.4,-1.2,-11.7,17.4,-2.1,17.5,.
O=C(NCC1CCN(Cc2ccccc2Cl)CC1)Nc1ccccc1F,7.5,-2.1,605.6*,25.0,-0.8,6.0,-0.4
SMILES,PolyA inh,VIM-2 inhibitor,SUMO Mot1 rescue,NALP1 inh,IMP-1 inh,NLRP3 yeast inh,Yeast Mot1 SUMO
Cc1ccc(NC(=O)CCc2c[nH]c3ccccc23)nc1,-4.8,-1.0,-0.5,2.8,-0.6,35.7,.
Cc1nc2c3ccccc3nc(NNC(=O)CCC(=O)N3CCCC(C)C3)n2n1 (stereo unspecified),-6.0,-5.4,455.0*,-15.7,-3.3,18.4,0.0
NS(=O)(=O)c1ccc(S(=O)(=O)N2CCCC2)cc1,1.3,-0.8,-4.5,3.8,-3.8,-2.8,.
CCOc1ccc(Br)cc1CNCCN1CCOCC1,1.5,-1.5,399.1*,29.9,-2.6,-3.4,-0.4
O=C(CCSc1nnnn1-c1ccccc1)N1CCOCC1,-7.3,-1.7,687.5*,10.6,-6.6,-3.0,0.7
c1ccc(CNc2ncnc3sc4c(c23)CCC4)nc1,4.6,10.4*,817.8*,-17.5,-2.8,25.9,-0.1
O=Cc1cnc(N2CCN(Cc3ccccc3)CC2)s1,4.2,-2.6,6.8,8.1,-2.6,7.4,.
Oc1c(Br)cc(Br)cc1C=Nc1cccnc1,-8.0,-1.4,481.1*,45.4*,27.9*,24.1,-0.8
COc1cc(C(=O)OCc2csc(CC(=O)Nc3ccccc3C)n2)ccc1OCC(C)C,.,.,.,.,.,19.4,.
CCN(CC)CCCn1c(=S)[nH]c2ccc(Cl)cc2c1=O,-2.7,-3.5,631.3*,35.7,-4.4,-0.3,0.0
O=C(/C=C/c1ccc(F)cc1)NCC1(c2ccccc2)CCOCC1,-12.2,-2.7,541.7*,31.9,-2.5,-3.9,-0.3
c1ccc(-c2cc3ccccc3cn2)cc1,.,.,372.4*,.,.,30.2,-0.8
CCOC(=O)C1C(=O)NC(SCC(=O)Nc2nccs2)=C(C#N)C1c1ccccc1OCC (stereo unspecified),-0.9,-2.3,633.0*,-5.2,1.1,11.1,0.0
O=S(=O)(c1ccc(SCCOc2cccc(Br)c2)nc1)N1CCCC1,.,.,-5.8,.,.,0.7,.
COc1ccccc1NC(=O)Cn1c(=O)sc2ccccc21,-7.2,-0.9,-16.7,1.0,-2.8,16.9,.
Cc1ccc2nc(N/N=C/c3ccccc3F)nc(-c3ccccc3)c2c1,2.4,-1.2,473.2*,38.3,-4.7,19.8,0.3
Cc1ccccc1N1CCN(Cc2c[nH]c3ccccc23)CC1,-3.9,-2.5,5.4,12.8,-2.6,26.3,.
O=C(Cc1ccccc1)N1CCCC1c1ccccc1 (stereo unspecified),9.7,0.0,+,6.1,-4.1,-36.7,0.1
Cc1ccc(S(=O)(=O)Oc2ccc(/C=C3\N=C(c4cccc(C)c4)OC3=O)cc2)cc1,-5.7,0.1,+,7.5,-4.0,5.9,0.0
COc1ccc(C)cc1NC(=S)N1CCN(c2ccccn2)CC1,14.9,-3.7,512.7*,14.2,-3.5,8.2,0.8
O=C(Cc1ccc(F)cc1)Nc1nc(-c2ccc(F)cc2)cs1,7.2,0.9,+,3.9,-0.8,12.5,-0.6
